Screening results deposited in PubChem BioAssay by several laboratories.
Hits are enriched below; roughly 1.3% of the tested compounds scored in any of these assays.
ASAP1 GAP inh = ASAP1 ArfGAP inhibition; Q9ULH1; ASAP1-stimulated ARF1 GTP hydrolysis, GDP FP detection; 0.19% of 360,000 active; inhibition, % at 16.5 µM; in the data active = inhibition above about 25%;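 also: 0% = vehicle with enzyme and substrate and 100% = no enzyme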
LEDGF integ inh = blocks HIV-1 LEDGF/p75-dependent DNA integration. 0.64% of 370,000 active. TR-FRET IN-LEDGF/p75 DNA integration, Eu/Cy5. inhibition, % at 3.7 µM. AID 743269;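 active = inhibition above the screen-wide mean plus 3 SD, cut at about 13% in these data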;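 also: signal is the Cy5 over europium emission ratio at 671 and 618 nm; 0% = plate median of compound wells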
ARFGAP1 inhibitor = inhibitors of rat ARFGAP1; Q62848; Arfgap1-stimulated ARF1 GTP hydrolysis, GDP FP detection; inhibition, % at 16.5 µM; 0.26% of 360,000 active;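 active = inhibition above a per-plate limit, mean inhibition of low control wells plus 3 SD, cut at about 25% in these data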;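 also: 0% = DMSO wells with enzyme and 100% = wells lacking Arfgap1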
Target sequence (Q62848 1-136 limits assumed): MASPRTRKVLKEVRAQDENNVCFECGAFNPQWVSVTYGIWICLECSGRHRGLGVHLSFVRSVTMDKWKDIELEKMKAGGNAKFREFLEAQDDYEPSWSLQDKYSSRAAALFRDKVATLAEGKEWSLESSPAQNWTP
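system = rat Arfgap1 catalytic domain, aa 1-136 | technique = FP, GDP Alexa 633 tracer displaced from anti-GDP antibody, 620/688 nm | compound = one concentration, 16.5 µM, DMSO 1.26% | medium = HEPES-based buffer, pH 7.5 | timing = compound-enzyme preincubation 20 min, reaction 120 min, detection 60 min, 25 °C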
TDP2 inh = TDP2 (human) inhibition, absorbance primary screen | O95551 | recombinant TDP2, T5PNP hydrolysis, p-nitrophenol absorbance 415 nm | inhibition, % at 12.8 µM | 0.34% of 370,000 active;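 active = inhibition above the mean of all tested compounds plus 3 SD, set per campaign, cut at about 25% in these data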;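 also: 0% = DMSO with enzyme and 100% = buffer with substrate but no TDP2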
Target sequence (O95551 whole entry, looked up): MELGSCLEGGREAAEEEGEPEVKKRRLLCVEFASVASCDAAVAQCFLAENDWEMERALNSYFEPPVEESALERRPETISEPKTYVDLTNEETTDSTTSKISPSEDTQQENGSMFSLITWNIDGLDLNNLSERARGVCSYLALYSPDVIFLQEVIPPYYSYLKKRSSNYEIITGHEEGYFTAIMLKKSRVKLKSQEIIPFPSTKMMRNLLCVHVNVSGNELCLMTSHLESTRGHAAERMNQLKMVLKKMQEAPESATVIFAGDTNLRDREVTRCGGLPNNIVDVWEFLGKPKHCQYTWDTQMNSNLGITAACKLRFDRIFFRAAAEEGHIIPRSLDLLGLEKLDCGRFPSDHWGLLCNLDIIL
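System: recombinant human TDP2 / Amount: 120 nM TDP2 per well / Also added: 5 mM T5PNP chromogenic substrate / Doses: 12.8 µM single point, 1% DMSO / Incubation: 2 h at 37 °C / Detection: p-Nitrophenol epi absorbance / Evaluation: % inhibition relative to enzyme-containing and enzyme-free wells / Repeats: singlicate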
Casp6 inh = caspase-6 (human) enzyme inhibition; P55212; purified caspase-6, Z-VEID-R110 cleavage fluorescence; 0.53% of 350,000 active; inhibition, % at 12.5 µM;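 active = mean inhibition across replicates at least about 35%, with every replicate also reaching that limit, limit read from the data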;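 also: 0% = median of neutral control wells and 100% = no fluorescence left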
Target sequence (P55212 24-179 limits assumed): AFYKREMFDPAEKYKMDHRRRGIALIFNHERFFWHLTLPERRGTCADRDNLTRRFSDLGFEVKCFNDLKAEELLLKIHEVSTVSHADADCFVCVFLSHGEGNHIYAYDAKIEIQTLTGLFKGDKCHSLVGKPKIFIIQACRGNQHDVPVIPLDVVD
Target sequence (P55212 194-293 limits assumed): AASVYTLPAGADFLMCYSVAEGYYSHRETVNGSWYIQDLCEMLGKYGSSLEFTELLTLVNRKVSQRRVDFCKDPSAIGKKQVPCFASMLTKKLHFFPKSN
IN multimer up = counter-screen for LEDGF/p75 integration inhibitors: HIV-1 integrase multimerization activators | shares compounds with LEDGF integ inh | TR-FRET HIV-1 integrase multimerization, biochemical | AID 1053131 | 17% of 2,000 active | activation, % at 7.7 µM; in the data active = activation above about 8.9%
TR-FRET interf = TR-FRET optical interference, LEDGF/p75 integration counter-screen. shares compounds with LEDGF integ inh. AID 1053135. inhibition, % at 7.7 µM. TR-FRET optical interference counterscreen, HIV-1 IN multimerization. 2,000 tested, under 10 active;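 active = inhibition above the mean over all tested compounds plus 3 SD, which no compound reached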;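 also: 0% = integrase with antibodies and DMSO and 100% = antibodies without integrase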
LEDGF integ conf = LEDGF/p75-dependent HIV-1 integration inhibition, confirmation; shares compounds with LEDGF integ inh; inhibition, % at 3.7 µM; 36% of 2,000 active; AID 1053136; TR-FRET LEDGF/p75-dependent HIV-1 integration, biochemical; in the data active = inhibition above about 14%
* hit, by the source's call; . = no result shown.

SMILES | ASAP1 GAP inh | LEDGF integ inh | ARFGAP1 inhibitor | TDP2 inh | Casp6 inh | IN multimer up | TR-FRET interf | LEDGF integ conf
CC(=O)c1cccc(N(C(=O)CNC(=O)c2ccco2)C(C(=O)NCC2CCCO2)c2ccccc2)c1 (stereo unspecified) | 5.5 | -3.0 | -1.7 | -1.5 | 5.6 | . | . | .
Cc1cc(OC(F)F)ccc1NC(=S)NCCc1ccccc1 | -0.8 | 2.1 | -7.2 | -13.9 | 1.9 | . | . | .
N#C/C(=C\c1ccc(O)c(O)c1)C(=O)c1ccc(O)c(O)c1 | -0.6 | 91.1* | 3.2 | 0.9 | 71.7* | 20.0* | -100.6 | 89.5*
O=C1CC(c2ccco2)CC(O)=C1C=Nc1cc(Cl)ccc1Cl (stereo unspecified) | -1.2 | 20.8* | -4.5 | 2.2 | . | -0.4 | 2.2 | 21.4*
Cc1[nH]c(=O)[nH]c1C(=O)CCCCC(=O)O | -3.7 | 73.4* | -8.8 | -9.0 | -4.3 | -1.6 | 8.2 | 59.6*
CCN(CC)S(=O)(=O)c1ccc(N2CCOCC2)c(NC(=O)CN2C(=O)NC(C)(c3ccccc3)C2=O)c1 (stereo unspecified) | -1.3 | -1.1 | -0.2 | 3.2 | 4.4 | . | . | .
CC(C)NC(=O)N1[C@@H](CO)[C@@H](c2ccccc2)C12CN(Cc1ccc(Cl)cc1)C2 | . | . | . | . | 2.2 | . | . | .
CC1(C(=O)Nc2ccccc2)Cc2ccccc2C(=O)O1 (stereo unspecified) | -5.1 | 2.7 | 5.5 | -4.0 | -1.1 | . | . | .
COc1cc(/C=C2\CCc3c2nc2ccccc2c3C(=O)O)cc(OC)c1OC | 0.9 | 25.9* | -12.5 | 2.7 | 49.1* | 7.4 | -37.4 | 33.9*
CCCC(c1nnnn1Cc1ccc(OC)cc1)N1CCN(C(=O)c2ccco2)CC1 (stereo unspecified) | 6.5 | -2.4 | 10.1 | 2.4 | . | . | . | .
N=C1/C(=C\c2ccc(SCc3ccco3)o2)C(=O)N=C2SC=NN12 | -8.5 | 49.2* | -2.5 | 6.1 | . | 7.7 | -39.0 | 50.0*
C/C=C/c1ccc([C@H]2[C@H]3CN(Cc4ccc(F)cc4)CC(=O)N3[C@H]2CO)cc1 | . | . | . | . | 4.5 | . | . | .
Cc1cc(NS(=O)(=O)c2ccc(NC(=S)NC(=O)c3cccnc3)cc2)no1 | 16.2 | 25.9* | -16.1 | -6.2 | 2.3 | 1.6 | -8.0 | -0.6
COc1cc(C2OCC3C(c4ccc(OC5OC(CO)C(O)C(O)C5O)c(OC)c4)OCC23)ccc1O (stereo unspecified) | -8.1 | 32.5* | -12.7 | -5.7 | 3.6 | 33.8* | -120.1 | 14.9*
CCNC(=O)OCc1cn(-c2ccc(Cl)cc2)nn1 | 2.0 | -1.5 | -5.2 | 2.0 | 0.1 | . | . | .
Cc1ccsc1/C=C/C1=Cc2c(sc(NC(=O)CSc3n[nH]c(N)n3)c2C#N)C(C)(C)C1 | 6.0 | 17.8* | -0.4 | 0.4 | . | -0.3 | 1.5 | 38.8*
COCCN1C(=O)CN(S(C)(=O)=O)CC1(C)C(=O)NCc1ccccc1 (stereo unspecified) | 6.4 | 14.3* | -5.8 | 7.9 | -2.5 | 0.2 | -0.8 | -0.7
CCCc1cc(=O)oc2c(C)c(OC3CCCCC3=O)ccc12 (stereo unspecified) | -4.5 | -1.1 | 14.0 | 4.8 | 0.1 | . | . | .
COC(=O)c1cc(O)cc(OC)c1Oc1cc(C)cc(O)c1C(=O)O | -2.7 | 19.4* | 4.9 | -15.1 | 42.6* | 40.2* | -202.5 | 58.2*
CCc1ccccc1-n1c(SCC(=O)NC)nnc1-c1cccnc1 | -7.0 | 22.2* | 1.6 | 0.1 | . | -0.3 | 1.6 | -7.9
Cn1cccc1/C=C1\CCC/C(=C\c2cccn2C)C1=O | 6.3 | 18.7* | 12.9 | 3.0 | . | 1.3 | -6.4 | -3.8
Cc1cccc(NC(=O)Cn2nnc3sc4c(c3c2=O)CC(C)(C)OC4)c1 | -4.0 | -1.3 | -1.9 | -5.5 | 2.0 | . | . | .
CCC(C)(C)NC(=O)C(c1cccc(OC)c1OC)N(C(=O)CCC(=O)Nc1cc(C)on1)C(C)C (stereo unspecified) | -6.4 | 15.9* | -0.6 | 1.0 | -1.5 | -0.6 | 3.2 | -14.2
CCCCCC(=O)Nc1ccc(S(=O)(=O)Nc2cc(OC)nc(OC)n2)cc1 | 0.9 | -1.9 | 11.4 | -8.8 | 0.2 | . | . | .
Cc1cccc(C(=O)Nc2ccc(NC(=O)c3ccccc3)cc2)c1 | 4.2 | 1.5 | 7.7 | -4.5 | 0.2 | . | . | .
SMILES | ASAP1 GAP inh | LEDGF integ inh | ARFGAP1 inhibitor | TDP2 inh | Casp6 inh | IN multimer up | TR-FRET interf | LEDGF integ conf
O=C1C(NC(=O)N2c3ccccc3C=Cc3ccccc32)CCCCN1Cc1ccc(Cl)cc1 (stereo unspecified) | . | -3.5 | . | -3.1 | . | . | . | .
COc1cc(C(C(=O)NCC2CCCO2)N(C(=O)Cn2nnc3ccccc32)c2ccc(OC)c(OC)c2)ccc1O (stereo unspecified) | -6.2 | 42.4* | 4.2 | 8.9 | -4.4 | 1.4 | -5.0 | 3.4
C[C@H]1CN([C@@H](C)CO)C(=O)c2cc(NS(C)(=O)=O)ccc2O[C@@H]1CN(C)Cc1ccc(C(F)(F)F)cc1 | . | . | . | . | 3.1 | . | . | .
O=C(NCc1ccccc1)C1=C[C@H](c2ccccc2)C[C@H](OCc2ccc(CO)cc2)O1 | 8.2 | -2.0 | -3.6 | -17.0 | 1.2 | . | . | .
C/C=C(\C)CN1CCCC(CO)(Cc2ccccc2)C1 (stereo unspecified) | 5.0 | 14.3* | -10.9 | -11.4 | 2.1 | 0.6 | -3.0 | 1.3
C/C(=N/NC(=O)c1cc(O)c(O)c(O)c1)c1ccc([N+](=O)[O-])cc1 | -3.6 | 31.2* | -14.2 | -2.0 | 74.3* | 19.4* | -97.9 | 51.3*
C[C@@H]1CN([C@@H](C)CO)C(=O)c2cc(NC(=O)c3ccncc3)ccc2O[C@@H](C)CCCCO[C@H]1CN(C)C(=O)c1ccncc1 | . | . | . | . | 3.0 | . | . | .
CCOc1ccc(NC(=O)CSc2nnc(-c3ccncc3)n2CC2CCCO2)cc1 (stereo unspecified) | 0.9 | -0.8 | -0.3 | -8.7 | . | . | . | .
Oc1ccc(Br)cc1-c1cc(-c2ccccc2F)[nH]n1 | 1.6 | -3.5 | -1.4 | -8.2 | . | . | . | .
Cc1nc2sc(C(=O)O)c(N)c2c2c1COC(C)(C)C2 | -7.0 | -0.4 | -9.8 | 5.3 | . | . | . | .
COc1cc(C(=O)NC(=S)N(CCc2ccccc2)CCc2ccccc2)cc(OC)c1OC | 10.0 | 14.0* | -4.2 | -4.1 | . | 0.3 | -0.9 | 6.5
Cc1ccc(OCC(=O)N2CCN(C3=NS(=O)(=O)c4ccccc43)CC2)cc1 | 0.5 | -1.2 | -21.9 | 7.0 | . | . | . | .
Nc1nnc(-c2cn(-c3ccccc3)nc2-c2ccccc2)o1 | -1.0 | -1.9 | -0.6 | -2.5 | . | . | . | .
O=C(CSc1ccc(Cl)cc1)Nc1ccccc1 | -7.1 | -6.3 | -9.1 | -6.5 | -0.3 | . | . | .
Cn1c(=O)c2ccccc2n(Cc2cccc(F)c2)c1=O | -17.5 | 21.3* | 3.0 | -4.0 | -0.4 | 0.9 | -3.4 | -0.5
COc1ccc(/C=C(\NC(=O)c2ccc([N+](=O)[O-])cc2)C(=O)N2CCOCC2)cc1 | -9.0 | 0.3 | 5.1 | 1.2 | -0.7 | . | . | .
COc1cccc(-c2cnc3c(NC=O)cc(-c4ccoc4)cn23)c1 | 4.7 | 13.5* | -5.3 | 4.2 | 3.9 | 1.4 | -7.1 | 5.0
